In the M2OR odorant receptor database:

Biological target: T1, UniProt Q9WVN5
T1 sequence (whole entry): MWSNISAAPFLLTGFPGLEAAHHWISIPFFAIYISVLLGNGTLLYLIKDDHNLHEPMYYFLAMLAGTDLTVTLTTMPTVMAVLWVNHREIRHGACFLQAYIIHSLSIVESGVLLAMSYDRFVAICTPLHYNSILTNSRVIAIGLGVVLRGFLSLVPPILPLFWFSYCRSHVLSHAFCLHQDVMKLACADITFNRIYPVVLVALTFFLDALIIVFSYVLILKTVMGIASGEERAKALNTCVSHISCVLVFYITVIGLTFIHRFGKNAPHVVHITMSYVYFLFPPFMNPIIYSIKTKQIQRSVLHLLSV
Conditions: stereoisomer not certain
Procedure, shortened: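 Assay methods differ from source to source, frequently being transient luciferase assays in mammalian cell lines. For each receptor–molecule pair, the label responsive (active) applies when the original authors judged the measured signal statistically different from baseline, and non-responsive (inactive) applies otherwise.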

Odorant receptor agonist call, inactive:
CCCC(C)=O
O=c1ccc2ccccc2o1
CCCCOC(=O)C(C)OC(=O)CCC (stereo not drawn)
CC(=O)OCc1ccccc1
CCCCCCCCCS
CCCCCCCC(=O)[O-].[H+]
O=C(c1ccccc1)c1ccccc1
CCC(C(=O)O)c1ccccc1 (stereo not drawn)
O=C1CCOc2ccccc21
CCCCCC1=C(C)CCC1=O
CCCC(=O)C(C)=O
CC12CCC(CC1=O)C2(C)C (stereo not drawn)
CCCCCO
C=CCOC(=O)CCCCCC
CC(=O)OCC=C(C)C
CCCCCCOC(C)=O
CCC(=O)O
CCC(=O)C(=O)CC
CCCCCOC(=O)CCCCC
CCCCC(C)=O
CCCCC(=O)CC

Odorant receptor agonist call, active:
O=C1Cc2ccccc2O1
CCCCCCC(=O)[O-].[H+]
